# Several values for one entry are separate records, joined by “and”; a condition that tells them apart may be missing. Equal entries are not always repeated.
# Key:
# Assay type in all cases: toxicity, cell-based
# HEK-293T = assay: Multiplex assay against HEK293T; settings: human, number of replicates 2
# Procedure, shortened: (§1)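 Values for tubulin, mitochondrial-mass and membrane-permeability phenotypes are per cents of cells with healthy nuclei. These cells were identified by CellPathfinder machine-learning gating of live cells that had been stained at seeding with Hoechst33342, BioTracker Green Microtubule Cytoskeleton Dye, MitoTracker Red and Annexin V Alexa Fluor 680 and imaged on a CQ1 microscope at 37°C and 5% CO2 after compound addition. The gating first set Hoechst high-intensity objects apart from normal cells, then split normal cells into healthy, pyknosed or fragmented nuclei, and pyknosed cells into mitotic or apoptotic.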
# U2OS = assay: Multiplex assay against U2OS; settings: human, number of replicates 2; procedure, shortened: as §1
# Fibroblast = assay: Multiplex assay against human fibroblast; settings: number of replicates 2; procedure, shortened: as §1
# [1] = 12 h, 1 µM, compound concentration 1 uM
# [2] = 12 h, 10 µM, compound concentration 10 uM
# [3] = 24 h, 1 µM, compound concentration 1 uM
# [4] = 24 h, 10 µM, compound concentration 10 uM
# [5] = 48 h, 1 µM, compound concentration 1 uM
# [6] = 48 h, 10 µM, compound concentration 10 uM
smiles,measurement,setting,value
O=C(Nc1ccc(Cl)c(-c2ccccn2)c1)c1cccc(COc2ccc(Br)cc2CNCCO)c1.O=CO,Population Apoptotic (%),HEK-293T; [1],56% and 52%
same,Population Fragmented Nuclei (%),HEK-293T; [1],4% and 3%
same,Population Healthy Nuclei (%),HEK-293T; [1],76% and 80%
same,Population Hoechst High Intensity Objects (%),HEK-293T; [1],8% and 10%
same,Population Membrane Permeable-Phenotype (%),HEK-293T; [1],6% and 5%
same,Population Mitochondria Different-Phenotype (%),HEK-293T; [1],37% and 35%
same,Population Mitotic Cells (%),HEK-293T; [1],43% and 47%
same,Population Normal (%),HEK-293T; [1],91% and 89%
same,Population Pyknosed Nuclei (%),HEK-293T; [1],18% and 15%
same,Population Tubulin-Different-Phenotype (%),HEK-293T; [1],92% and 94%
same,Total Cell Count,HEK-293T; [1],417 and 613
same,Population Apoptotic (%),HEK-293T; [2],85% and 73%
same,Population Fragmented Nuclei (%),HEK-293T; [2],0% and 7%
same,Population Healthy Nuclei (%),HEK-293T; [2],79% and 71%
same,Population Hoechst High Intensity Objects (%),HEK-293T; [2],11% and 13%
same,Population Membrane Permeable-Phenotype (%),HEK-293T; [2],1%
same,Population Mitochondria Different-Phenotype (%),HEK-293T; [2],91% and 83%
same,Population Mitotic Cells (%),HEK-293T; [2],14% and 26%
same,Population Normal (%),HEK-293T; [2],88% and 86%
same,Population Pyknosed Nuclei (%),HEK-293T; [2],19% and 21%
same,Population Tubulin-Different-Phenotype (%),HEK-293T; [2],81% and 95%
same,Total Cell Count,HEK-293T; [2],238 and 269
same,Population Apoptotic (%),HEK-293T; [3],48% and 54%
same,Population Fragmented Nuclei (%),HEK-293T; [3],4% and 6%
same,Population Healthy Nuclei (%),HEK-293T; [3],85% and 82%
same,Population Hoechst High Intensity Objects (%),HEK-293T; [3],6% and 10%
same,Population Membrane Permeable-Phenotype (%),HEK-293T; [3],6%
same,Population Mitochondria Different-Phenotype (%),HEK-293T; [3],29% and 19%
same,Population Mitotic Cells (%),HEK-293T; [3],51% and 45%
same,Population Normal (%),HEK-293T; [3],93% and 89%
same,Population Pyknosed Nuclei (%),HEK-293T; [3],9% and 11%
same,Population Tubulin-Different-Phenotype (%),HEK-293T; [3],88% and 86%
same,Total Cell Count,HEK-293T; [3],566 and 806
same,Population Apoptotic (%),HEK-293T; [4],82% and 80%
same,Population Fragmented Nuclei (%),HEK-293T; [4],4%
same,Population Healthy Nuclei (%),HEK-293T; [4],75% and 72%
same,Population Hoechst High Intensity Objects (%),HEK-293T; [4],16% and 15%
same,Population Membrane Permeable-Phenotype (%),HEK-293T; [4],1% and 2%
same,Population Mitochondria Different-Phenotype (%),HEK-293T; [4],95% and 89%
same,Population Mitotic Cells (%),HEK-293T; [4],17% and 19%
same,Population Normal (%),HEK-293T; [4],83% and 84%
same,Population Pyknosed Nuclei (%),HEK-293T; [4],19% and 23%
same,Population Tubulin-Different-Phenotype (%),HEK-293T; [4],74% and 91%
same,Total Cell Count,HEK-293T; [4],248 and 263
same,Population Apoptotic (%),HEK-293T; [5],48% and 34%
same,Population Fragmented Nuclei (%),HEK-293T; [5],7% and 9%
same,Population Healthy Nuclei (%),HEK-293T; [5],87% and 85%
same,Population Hoechst High Intensity Objects (%),HEK-293T; [5],8% and 10%
same,Population Membrane Permeable-Phenotype (%),HEK-293T; [5],9% and 8%
same,Population Mitochondria Different-Phenotype (%),HEK-293T; [5],8% and 5%
same,Population Mitotic Cells (%),HEK-293T; [5],51% and 65%
same,Population Normal (%),HEK-293T; [5],91% and 89%
same,Population Pyknosed Nuclei (%),HEK-293T; [5],4%
same,Population Tubulin-Different-Phenotype (%),HEK-293T; [5],61% and 66%
same,Total Cell Count,HEK-293T; [5],894 and 1474
same,Population Apoptotic (%),HEK-293T; [6],79% and 78%
same,Population Fragmented Nuclei (%),HEK-293T; [6],3% and 1%
same,Population Healthy Nuclei (%),HEK-293T; [6],71% and 68%
same,Population Hoechst High Intensity Objects (%),HEK-293T; [6],19% and 12%
same,Population Membrane Permeable-Phenotype (%),HEK-293T; [6],4% and 1%
same,Population Mitochondria Different-Phenotype (%),HEK-293T; [6],82% and 86%
same,Population Mitotic Cells (%),HEK-293T; [6],20% and 21%
same,Population Normal (%),HEK-293T; [6],80% and 87%
same,Population Pyknosed Nuclei (%),HEK-293T; [6],24% and 29%
same,Population Tubulin-Different-Phenotype (%),HEK-293T; [6],84% and 89%
same,Total Cell Count,HEK-293T; [6],339 and 305
same,Population Apoptotic (%),U2OS; [1],71% and 88%
same,Population Fragmented Nuclei (%),U2OS; [1],11% and 3%
same,Population Healthy Nuclei (%),U2OS; [1],62% and 75%
same,Population Hoechst High Intensity Objects (%),U2OS; [1],0%
same,Population Membrane Permeable-Phenotype (%),U2OS; [1],47% and 48%
same,Population Mitochondria Different-Phenotype (%),U2OS; [1],23% and 66%
same,Population Mitotic Cells (%),U2OS; [1],28% and 11%
same,Population Normal (%),U2OS; [1],100%
same,Population Pyknosed Nuclei (%),U2OS; [1],25% and 20%
same,Population Tubulin-Different-Phenotype (%),U2OS; [1],82% and 87%
same,Population Apoptotic (%),U2OS; [2],75% and 64%
same,Population Healthy Nuclei (%),U2OS; [2],44% and 72%
same,Population Hoechst High Intensity Objects (%),U2OS; [2],0%
same,Population Membrane Permeable-Phenotype (%),U2OS; [2],62% and 32%
same,Population Mitochondria Different-Phenotype (%),U2OS; [2],62% and 57%
same,Population Mitotic Cells (%),U2OS; [2],25% and 36%
same,Population Normal (%),U2OS; [2],100%
same,Population Pyknosed Nuclei (%),U2OS; [2],11% and 16%
same,Population Tubulin-Different-Phenotype (%),U2OS; [2],100% and 93%
same,Population Apoptotic (%),U2OS; [3],69% and 82%
same,Population Healthy Nuclei (%),U2OS; [3],48% and 76%
same,Population Hoechst High Intensity Objects (%),U2OS; [3],0%
same,Population Membrane Permeable-Phenotype (%),U2OS; [3],31% and 45%
same,Population Mitochondria Different-Phenotype (%),U2OS; [3],57% and 69%
same,Population Mitotic Cells (%),U2OS; [3],30% and 17%
same,Population Normal (%),U2OS; [3],100% and 99%
same,Population Pyknosed Nuclei (%),U2OS; [3],33% and 20%
same,Population Tubulin-Different-Phenotype (%),U2OS; [3],100% and 84%
same,Population Apoptotic (%),U2OS; [4],100% and 71%
same,Population Healthy Nuclei (%),U2OS; [4],51% and 63%
same,Population Hoechst High Intensity Objects (%),U2OS; [4],0%
same,Population Membrane Permeable-Phenotype (%),U2OS; [4],82% and 75%
same,Population Mitochondria Different-Phenotype (%),U2OS; [4],82% and 72%
same,Population Normal (%),U2OS; [4],100%
same,Population Pyknosed Nuclei (%),U2OS; [4],15% and 28%
same,Population Tubulin-Different-Phenotype (%),U2OS; [4],100% and 98%
same,Population Apoptotic (%),U2OS; [5],69% and 89%
same,Population Healthy Nuclei (%),U2OS; [5],52% and 66%
same,Population Hoechst High Intensity Objects (%),U2OS; [5],2% and 0%
same,Population Membrane Permeable-Phenotype (%),U2OS; [5],40% and 46%
same,Population Mitochondria Different-Phenotype (%),U2OS; [5],52% and 59%
same,Population Mitotic Cells (%),U2OS; [5],30% and 10%
same,Population Normal (%),U2OS; [5],97% and 100%
same,Population Pyknosed Nuclei (%),U2OS; [5],27% and 30%
same,Population Tubulin-Different-Phenotype (%),U2OS; [5],92% and 65%
same,Population Apoptotic (%),U2OS; [6],94% and 90%
same,Population Healthy Nuclei (%),U2OS; [6],15% and 28%
same,Population Hoechst High Intensity Objects (%),U2OS; [6],2% and 1%
same,Population Membrane Permeable-Phenotype (%),U2OS; [6],100% and 80%
same,Population Mitochondria Different-Phenotype (%),U2OS; [6],66% and 72%
same,Population Mitotic Cells (%),U2OS; [6],5% and 9%
same,Population Normal (%),U2OS; [6],97% and 98%
same,Population Pyknosed Nuclei (%),U2OS; [6],44% and 62%
same,Population Tubulin-Different-Phenotype (%),U2OS; [6],100% and 97%
same,Population Apoptotic (%),Fibroblast; [1],41% and 58%
same,Population Fragmented Nuclei (%),Fibroblast; [1],4% and 14%
same,Population Healthy Nuclei (%),Fibroblast; [1],72% and 56%
same,Population Hoechst High Intensity Objects (%),Fibroblast; [1],0% and 1%
same,Population Membrane Permeable-Phenotype (%),Fibroblast; [1],10% and 13%
same,Population Mitochondria Different-Phenotype (%),Fibroblast; [1],1% and 6%
same,Population Mitotic Cells (%),Fibroblast; [1],58% and 41%
same,Population Normal (%),Fibroblast; [1],100% and 98%
same,Population Pyknosed Nuclei (%),Fibroblast; [1],23% and 28%
same,Population Tubulin-Different-Phenotype (%),Fibroblast; [1],71% and 68%
same,Total Cell Count,Fibroblast; [1],208 and 161
same,Population Apoptotic (%),Fibroblast; [2],46% and 42%
same,Population Fragmented Nuclei (%),Fibroblast; [2],15% and 17%
same,Population Healthy Nuclei (%),Fibroblast; [2],58%
same,Population Hoechst High Intensity Objects (%),Fibroblast; [2],0%
same,Population Membrane Permeable-Phenotype (%),Fibroblast; [2],21% and 16%
same,Population Mitochondria Different-Phenotype (%),Fibroblast; [2],6% and 14%
same,Population Mitotic Cells (%),Fibroblast; [2],53% and 57%
same,Population Normal (%),Fibroblast; [2],100% and 99%
same,Population Pyknosed Nuclei (%),Fibroblast; [2],25% and 24%
same,Population Tubulin-Different-Phenotype (%),Fibroblast; [2],83% and 85%
same,Total Cell Count,Fibroblast; [2],318 and 361
same,Population Apoptotic (%),Fibroblast; [3],55% and 63%
same,Population Fragmented Nuclei (%),Fibroblast; [3],9% and 11%
same,Population Healthy Nuclei (%),Fibroblast; [3],69% and 58%
same,Population Hoechst High Intensity Objects (%),Fibroblast; [3],0%
same,Population Membrane Permeable-Phenotype (%),Fibroblast; [3],6% and 5%
same,Population Mitochondria Different-Phenotype (%),Fibroblast; [3],5% and 8%
same,Population Mitotic Cells (%),Fibroblast; [3],44% and 36%
same,Population Normal (%),Fibroblast; [3],99% and 100%
same,Population Pyknosed Nuclei (%),Fibroblast; [3],21% and 30%
same,Population Tubulin-Different-Phenotype (%),Fibroblast; [3],59% and 61%
same,Total Cell Count,Fibroblast; [3],224 and 146
same,Population Apoptotic (%),Fibroblast; [4],76% and 81%
same,Population Fragmented Nuclei (%),Fibroblast; [4],10% and 6%
same,Population Healthy Nuclei (%),Fibroblast; [4],40% and 46%
same,Population Hoechst High Intensity Objects (%),Fibroblast; [4],0% and 1%
same,Population Mitochondria Different-Phenotype (%),Fibroblast; [4],40% and 50%
same,Population Mitotic Cells (%),Fibroblast; [4],23% and 18%
same,Population Normal (%),Fibroblast; [4],99% and 98%
same,Population Pyknosed Nuclei (%),Fibroblast; [4],49% and 47%
same,Population Tubulin-Different-Phenotype (%),Fibroblast; [4],82%
same,Total Cell Count,Fibroblast; [4],238 and 280
same,Population Apoptotic (%),Fibroblast; [5],61% and 78%
same,Population Fragmented Nuclei (%),Fibroblast; [5],9% and 12%
same,Population Healthy Nuclei (%),Fibroblast; [5],72% and 64%
same,Population Hoechst High Intensity Objects (%),Fibroblast; [5],1%
same,Population Membrane Permeable-Phenotype (%),Fibroblast; [5],4% and 5%
same,Population Mitochondria Different-Phenotype (%),Fibroblast; [5],3% and 8%
same,Population Mitotic Cells (%),Fibroblast; [5],38% and 21%
same,Population Normal (%),Fibroblast; [5],98%
same,Population Pyknosed Nuclei (%),Fibroblast; [5],18% and 22%
same,Population Tubulin-Different-Phenotype (%),Fibroblast; [5],54% and 42%
same,Total Cell Count,Fibroblast; [5],215 and 165
same,Population Apoptotic (%),Fibroblast; [6],95%
same,Population Fragmented Nuclei (%),Fibroblast; [6],9% and 8%
same,Population Healthy Nuclei (%),Fibroblast; [6],12% and 13%
same,Population Hoechst High Intensity Objects (%),Fibroblast; [6],0%
same,Population Membrane Permeable-Phenotype (%),Fibroblast; [6],38% and 27%
same,Population Mitochondria Different-Phenotype (%),Fibroblast; [6],23% and 41%
same,Population Mitotic Cells (%),Fibroblast; [6],4%
same,Population Normal (%),Fibroblast; [6],99%
same,Population Pyknosed Nuclei (%),Fibroblast; [6],78% and 77%
same,Population Tubulin-Different-Phenotype (%),Fibroblast; [6],66% and 75%
same,Total Cell Count,Fibroblast; [6],174 and 211
